This passage reports IC50 results from ChEMBL document CHEMBL4400543, “Identification and Characterization of AES-135, a Hydroxamic Acid-Based HDAC Inhibitor That Prolongs Survival in an Orthotopic Mouse Model of Pancreatic Cancer” (J Med Chem, 2019).

Structures are written as SMILES.

Experiment [1] is described as follows: Cytotoxicity against human Pa02C monolayer cells assessed as reduction in tumor spheroid intensity after 72 hrs by Alamar Blue assay. In kind it is functional, cell-based. In short, it runs like this: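 Monolayer proliferation of STR-authenticated, mycoplasma-checked patient-derived PDAC lines and mouse KPC cells. Plated at 2000 cells/well, treated 72 h, read by alamarBlue. At least triplicate, n = 3–5.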

For experiment [2], the target named is T1, Histone deacetylase 11 (Homo sapiens, UniProt Q96DB2).
T1 sequence (Q96DB2 whole entry): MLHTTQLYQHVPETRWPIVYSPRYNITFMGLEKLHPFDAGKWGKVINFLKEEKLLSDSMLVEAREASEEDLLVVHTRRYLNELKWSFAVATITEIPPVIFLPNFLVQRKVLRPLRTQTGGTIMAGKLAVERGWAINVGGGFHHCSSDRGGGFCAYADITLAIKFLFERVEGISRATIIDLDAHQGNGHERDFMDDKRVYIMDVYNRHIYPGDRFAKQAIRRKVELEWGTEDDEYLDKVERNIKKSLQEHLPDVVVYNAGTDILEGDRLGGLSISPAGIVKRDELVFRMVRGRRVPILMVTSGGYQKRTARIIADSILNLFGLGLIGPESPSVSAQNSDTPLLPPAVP
Put plainly: Inhibition of recombinant human HDAC11 expressed in SF9 baculoviral system using FAM-labeled acetylated peptide as substrate by EMSA. In short, it runs like this: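 Full-length human HDAC11 (Sf9-expressed), 10 nM final, in 100 mM HEPES pH 7.5, 25 mM KCl, 0.1% BSA, 0.01% Triton X-100, 1% DMSO. FAM-acetylated peptide substrate at 100 μM, mobility-shift read-out. Product/(substrate + product) converted to % inhibition. IC50 from a four-parameter fit; dose-response spans 12 threefold dilutions from 30.0 μM.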
(In general: Mobility shift assays separate free from complexed probe on a gel.)

Usually IC50 stands for the concentration needed to halve the response being measured. Regarding `CC(C)(C)c1ccc(CN(C(=O)CN(Cc2c(F)c(F)c(F)c(F)c2F)S(=O)(=O)c2ccc(F)cc2)c2ccc(C(=O)NO)cc2)cc1`, the 50% inhibitory concentration (IC50) is 4.6 µM in experiment [1] and 636 nM in experiment [2].
